Screens from PubChem BioAssay.
The list is not random: actives were taken first. Their share in the collection is about 1.9%.
ADAM17 inh: inhibitors of human ADAM17; 370,000 compounds, 0.83% hits; recombinant ADAM17, EDANS/DABCYL FRET peptide cleavage; inhibition, % at 6.95 µM; P78536; AID 720648;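 active = inhibition above the mean of compounds lying between control limits plus 3 SD, set per campaign, cut at about 8.5% in these data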;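 also: 0% = DMSO-only wells as the low control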
SENP1 inh: SENP1 (human) catalytic domain inhibition | AID 624204 | Q9P0U3 | inhibition, % at 10 µM | recombinant SENP1 catalytic domain, CyPet-SUMO1-YPet FRET cleavage | 360,000 compounds, 0.21% hits;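 active = inhibition at least 30% at 10 µM, raw YFP signal under a set limit, fluorescence ratio 0.5 to 1.5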;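 also: 0% = enzyme with DMSO and 100% = no enzyme wells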
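Test system: hSENP1 catalytic domain, recombinant; Amount: 20 pM final SENP1 enzyme; Medium: Tris pH 8 buffer plus EDTA, NaCl, BME, BSA, NP40, catalase; Schedule: 50 min enzyme reaction, room temperature, light-protected; Technique: FRET fluorescence in CFP and YFP emission channels; Controls: no-enzyme wells low, DMSO-plus-enzyme wells high control.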
ADAM10 inh: inhibits human ADAM10. 370,000 compounds, 0.62% hits. recombinant ADAM10, EDANS/DABCYL FRET peptide cleavage, 3 h. inhibition, % at 7 µM. AID 720582;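 active = inhibition above a per-campaign cutoff equal to the mean of compounds falling between control-based bounds plus 3 SD, cut at about 20% in these data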;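 also: 0% = DMSO wells while the 100% control is not disclosed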
Target sequence (O14672 214-748 limits assumed): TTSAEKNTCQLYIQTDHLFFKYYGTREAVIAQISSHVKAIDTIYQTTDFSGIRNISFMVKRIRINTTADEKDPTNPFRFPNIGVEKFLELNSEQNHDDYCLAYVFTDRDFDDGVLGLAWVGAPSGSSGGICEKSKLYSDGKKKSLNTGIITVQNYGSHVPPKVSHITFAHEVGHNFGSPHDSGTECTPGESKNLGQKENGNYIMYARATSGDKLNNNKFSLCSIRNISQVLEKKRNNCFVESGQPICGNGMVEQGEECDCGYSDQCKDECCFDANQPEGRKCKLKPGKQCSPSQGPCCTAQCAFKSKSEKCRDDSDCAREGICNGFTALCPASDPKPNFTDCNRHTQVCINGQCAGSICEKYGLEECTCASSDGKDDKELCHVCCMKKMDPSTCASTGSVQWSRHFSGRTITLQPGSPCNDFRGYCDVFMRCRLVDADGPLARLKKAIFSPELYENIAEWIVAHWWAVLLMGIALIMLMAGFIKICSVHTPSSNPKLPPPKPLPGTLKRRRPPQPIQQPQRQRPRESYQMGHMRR
FAS-TE inh: FAS thioesterase (human) inhibition. P49327. recombinant FAS-TE, OMFH fluorogenic substrate, fluorescence endpoint. inhibition, % at 15 µM. 360,000 compounds, 0.67% hits;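 active = compounds whose normalised, plate-corrected inhibition of enzyme fluorescence in the single-dose primary screen is 50% or more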;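 also: 0% = DMSO with enzyme and 100% = substrate without enzyme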
FAS-TE conf: FAS thioesterase (human) inhibition, confirmation; AID 624325; shares compounds with FAS-TE inh; recombinant FAS-TE, OMFH fluorogenic substrate, fluorescence; 2,300 compounds, 45% hits; inhibition, % at 15 µM;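 active = compounds inhibiting the enzyme by at least 50% at 15 µM in any one of the replicates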;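 also: 0% = enzyme with DMSO only and 100% = wells lacking enzyme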
ADAM10 confirm: confirmation of inhibitors of human ADAM10. shares compounds with ADAM10 inh. ADAM10 QFRET peptide cleavage, EDANS fluorescence. inhibition, % at 6.95 µM. 2,100 compounds, 1% hits;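 active = inhibition above about 20% chosen separately for each screening run, limit read from the data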;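 also: 0% = DMSO wells and 100% = marimastat wells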
ADAM17 ctr: ADAM17 inhibition, counter-screen for ADAM10 exosite hits. shares compounds with ADAM10 inh. ADAM17 QFRET peptide cleavage, EDANS fluorescence. inhibition, % at 6.95 µM. 2,100 compounds, 0.5% hits. AID 743214;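 active = mean triplicate inhibition above the solvent-only control wells' mean plus 3 SD, cut at about 12% in these data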;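 also: 0% = DMSO wells and 100% = marimastat wells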
ADAM10 counter: inhibits human ADAM10 in ADAM17 exosite counter-screen | inhibition, % at 6.95 µM | recombinant ADAM10, EDANS/DABCYL FRET peptide cleavage, 3 h | AID 743256 | 2,900 compounds, 47% hits | shares compounds with ADAM17 inh;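 active = mean inhibition over the triplicate runs exceeds the activity threshold set in the earlier primary screen, cut at about 20% in these data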;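 also: 0% = DMSO wells and 100% = marimastat wells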
ADAM17 confirm: human ADAM17 inhibition, confirmation | inhibition, % at 6.95 µM | recombinant ADAM17, EDANS/DABCYL QFRET peptide cleavage | AID 743257 | 2,900 compounds, 65% hits | shares compounds with ADAM17 inh;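 active = mean inhibition across replicates above the hit cutoff set in the primary screen, cut at about 8.5% in these data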;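 also: 0% = DMSO wells and 100% = marimastat wells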
Starred values were filed as active, the others as inactive.

For CCOc1ccc(-n2c(SCC(=O)Nc3ccc(S(=O)(=O)Nc4cc(C)nc(C)n4)cc3)nnc2-c2ccco2)cc1 the results were ADAM17 inh 0 and ADAM10 inh 5.
For COC(=O)[C@]12C[C@H](CC(=O)N3CCN(C(=O)c4ccco4)CC3)C(=O)N(Cc3ccc(Cl)cc3Cl)C1=C[C@H](C1CCCC1)O[C@@H]2C the results were ADAM17 inh 2 and ADAM10 inh 6.
`C=CCN1C(=O)[C@@H](CC(=O)NCc2cccs2)[C@]2(C(=O)OC)CCCCC=C12` gave ADAM17 inh -1 and ADAM10 inh -13.
`CNC(=S)N(Cc1cccs1)Cc1cc2cc(OC)ccc2[nH]c1=O` gave ADAM17 inh -7, SENP1 inh -1, ADAM10 inh -42 and FAS-TE inh -1.
`COCCn1nnnc1C(CC(C)C)N1CCN(c2nc3ccccc3s2)CC1` (configuration not stated) gave ADAM17 inh -3, SENP1 inh 0, ADAM10 inh -4 and FAS-TE inh -1.
CCOC(=O)[C@@H]1[C@H]2COc3ccc(Br)cc3[C@H]2N2C(=O)N(c3ccc(C)cc3)C(=O)[C@]12C was read as ADAM17 inh 8.8*, SENP1 inh 2, ADAM10 inh 14, FAS-TE inh 60*, FAS-TE conf 26, ADAM10 counter 33* and ADAM17 confirm 22*.
Screening O=C(CNc1cc(S(=O)(=O)N2CCCC2)ccc1OCC(F)(F)F)Nc1ccc(SC(F)F)cc1 returned ADAM17 inh 16*, SENP1 inh 1, ADAM10 inh 20*, FAS-TE inh 65*, FAS-TE conf 56*, ADAM10 confirm 1, ADAM17 ctr 2, ADAM10 counter 35* and ADAM17 confirm 20*.
For CC(C)CN1C(=O)[C@]2(CC(=O)N(C)C2c2ccccc2)c2cc(-n3cc(C4=CCCCC4)nn3)ccc21 (some centres not stated) the results were ADAM17 inh 0 and ADAM10 inh 3.
CCC(=O)Nc1ccc(C(=O)COC(=O)C(CCSC)NC(=O)COc2ccccc2)cc1 (configuration not stated) was read as ADAM17 inh -1, SENP1 inh -16, ADAM10 inh 0 and FAS-TE inh 2.
`Cc1cc(C)c(Nc2cc(S(=O)(=O)O)c(N)c3c2C(=O)c2ccccc2C3=O)c(C)c1` gave ADAM17 inh 8.7*, SENP1 inh -28, ADAM10 inh 23*, FAS-TE inh 75*, FAS-TE conf 46, ADAM10 confirm 4, ADAM17 ctr -2, ADAM10 counter 36* and ADAM17 confirm 17*.
`COc1ccc(S(=O)(=O)Nc2ccc3c(c2)C(=O)N([C@H](C)CO)C[C@H](C)[C@@H](CN(C)C(=O)Nc2ccc(C(F)(F)F)cc2)OCCCC[C@H](C)O3)cc1` gave ADAM17 inh 10*, SENP1 inh 0, ADAM10 inh 13, FAS-TE inh 63*, FAS-TE conf 23, ADAM10 counter 39* and ADAM17 confirm 21*.
For O=C(C1CC1)N1CCN(c2ccc([N+](=O)[O-])cc2)CC1 the results were ADAM17 inh -5, SENP1 inh 2, ADAM10 inh 0 and FAS-TE inh 0.
For O=C(Oc1cccc(/C=N/Nc2nc(Nc3ccccc3)nc(N3CCOCC3)n2)c1)c1ccco1 the results were ADAM17 inh 8.8*, SENP1 inh 3, ADAM10 inh 22*, FAS-TE inh 62*, FAS-TE conf 36, ADAM10 confirm 8, ADAM17 ctr 3, ADAM10 counter 41* and ADAM17 confirm 23*.
O=C1[C@H]2[C@@H](c3ccc(C(F)(F)F)cc3)N[C@]3(CCCN(Cc4ccc(C(F)(F)F)cc4)C3=O)[C@H]2C(=O)N1Cc1ccccc1 was read as ADAM17 inh 13*, SENP1 inh 2, ADAM10 inh 31*, FAS-TE inh 55*, FAS-TE conf 16, ADAM10 confirm 3, ADAM17 ctr 1, ADAM10 counter 41* and ADAM17 confirm 24*.
O=C1N(CCCO)CCC12CCCCC2 was read as ADAM17 inh -2 and ADAM10 inh -6.
For O[C@H]1C[C@H](c2ccccc2)N(CC2CCCCC2)C[C@@H]1n1cc(C2CC2)nn1 the results were ADAM17 inh 9.0*, SENP1 inh -1, ADAM10 inh 18, FAS-TE inh 65*, FAS-TE conf 65*, ADAM10 counter 21* and ADAM17 confirm 13*.
For Cc1nc(C)c(C(=O)OCC(=O)Nc2ccccc2)s1 the results were ADAM17 inh -1, SENP1 inh -2, ADAM10 inh 0 and FAS-TE inh 0.
For COc1ccc(-c2cc(NC(=O)Cc3c[nH]c4ccccc34)ccc2Nc2cccnc2)cc1F the results were ADAM17 inh -2 and ADAM10 inh -3.
Screening S=C(Nc1cccc(Cl)c1)OCCN1CCCC12CCC(c1ccccc1)CC2 (configuration not stated) returned ADAM17 inh 0 and ADAM10 inh 3.
For COc1ccc([N+](=O)[O-])cc1NC(=O)C(C)OC(=O)c1ccccc1C(=O)c1ccc(Cl)cc1 (configuration not stated) the results were ADAM17 inh 8.8*, SENP1 inh 0, ADAM10 inh 13, FAS-TE inh 58*, FAS-TE conf 31, ADAM10 counter 46* and ADAM17 confirm 18*.
Screening O=C1OCCN1C(=O)[C@H]1[C@H](c2ccc([N+](=O)[O-])cc2)C(c2ccc(F)cc2)=NN1c1ccc(Br)cc1 returned ADAM17 inh 9.2*, SENP1 inh 3, ADAM10 inh 22*, FAS-TE inh 95*, FAS-TE conf 14, ADAM10 confirm 14, ADAM17 ctr 4, ADAM10 counter 20* and ADAM17 confirm 13*.
Screening O=C(NCCCc1ccccc1)[C@H](Cc1ccccc1)NC1(C(=O)NCCc2c[nH]c3ccccc23)CCOCC1 returned ADAM17 inh 5 and ADAM10 inh 15.
`Cc1ccc(NC(=O)NNC(=O)Cn2nc(-c3ccccc3)c(-c3ccccc3)c(C#N)c2=O)cc1` gave ADAM17 inh 20*, SENP1 inh -1, ADAM10 inh 20*, FAS-TE inh 68*, FAS-TE conf 58*, ADAM10 confirm 8, ADAM17 ctr 3, ADAM10 counter 14 and ADAM17 confirm 15*.
